From ChEMBL document CHEMBL1240480, “Design, synthesis and biological evaluation of L-dopa amide derivatives as potential prodrugs for the treatment of Parkinson's disease” (Eur J Med Chem, 2010)
Values belong to the molecule of their own block, whether it stands above or below them.

Experiments:
[1] = test system: Rattus norvegicus; assay: Antiparkinsonian activity in 6-hydroxydopamine lesioned Wistar rat assessed as number of rotation per 10 mins at 23.89 mg/kg, po; type: functional
[2] = test system: Rattus norvegicus; assay: Antiparkinsonian activity in 6-hydroxydopamine lesioned Wistar rat assessed as area under curve measured as number of rotation per 10 mins at 23.89 mg/kg, po; type: functional
In short: (§1)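 Male Wistar rats were given desipramine (25 mg/kg ip) and then a unilateral 6-OHDA injection (8 µg free base) into the left medial forebrain bundle. Lesions were confirmed ≥2 weeks later by apomorphine (0.5 mg/kg sc), accepting rats with >6 turns/min. Rats (n=4–8) received benserazide 10 mg/kg and 30 min basal recording, then drug at 63.4 µmol/kg ip or po in saline. Contraversive rotations were counted per 10 min over 240 min. AUC was calculated and expressed as % of the L-dopa effect.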

[3] = test system: Rattus norvegicus; assay: Antiparkinsonian activity in 6-hydroxydopamine lesioned Wistar rat assessed as duration of rotation per 10 mins at 23.89 mg/kg, po; type: functional
In short: (§2)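 The 6-OHDA-lesioned male Wistar rats were apomorphine-screened (>6 turns/min) and given benserazide 10 mg/kg, then a saline-vehicle dose of 63.4 µmol/kg ip or po (n=4–8). Rotations were counted per 10 min for 4 h. Duration of activity was the time turning >10 turns per 10 min, expressed as % of the L-dopa effect.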

[4] = test system: Rattus norvegicus; assay: Cmax in Wistar rat at 23.9 mg/kg, po assessed as L-dopa level; type: ADME, organism-based; set-up: dose 23.9 mg/kg, route oral; conditions: in vivo
In short: (§3)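 Naïve male Wistar rats (250–500 g), fasted overnight, dosed orally in 0.9% saline with benserazide (10 mg/kg) at dose equivalent to 12.5 mg/kg L-dopa. Heparinised tail-vein blood at various times; plasma extracted with 20% TFA in 10 mM metabisulphite with warfarin internal standard; L-dopa quantified by LC-MS/MS (positive ESI) against plasma standard curve 0.39–50 µM.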

[5] = test system: Rattus norvegicus; assay: AUC (0 to 4 hrs) in Wistar rat at 23.9 mg/kg, po assessed as L-dopa level; type: ADME, organism-based, Plasma; set-up: time < 4 hr, dose 23.9 mg/kg, route oral; conditions: in vivo
In short: (§4)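 Naïve male Wistar rats (250–500 g), fasted overnight, dosed with compound in 0.9% saline together with benserazide (10 mg/kg), at a dose molar-equivalent to 12.5 mg/kg L-dopa. Heparinised tail-vein blood was sampled at intervals and the plasma stored at −80 °C. L-dopa was extracted with 20% TFA/10 mM metabisulphite plus warfarin internal standard and quantified by LC-MS/MS (positive ESI) against plasma standard curves.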

[6] = test system: Rattus norvegicus; assay: Antiparkinsonian activity in 6-hydroxydopamine lesioned Wistar rat assessed as duration of rotation per 10 mins at 15.64 mg/kg, po; type: functional; in short: as §2
[7] = test system: Rattus norvegicus; assay: Antiparkinsonian activity in 6-hydroxydopamine lesioned Wistar rat assessed as number of rotation per 10 mins at 15.64 mg/kg, ip; type: functional; conditions: route intraperitoneal
In short: (§5)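 Rotometer assay in unilaterally 6-OHDA-lesioned male Wistar rats (apomorphine-confirmed, >6 turns/min). Benserazide 10 mg/kg was given, followed by compound at 63.4 µmol/kg ip or po in saline (n=4–8 per treatment). Rotations were recorded per 10 min for 240 min. Peak (maximum) rotations per 10 min were taken and expressed relative to L-dopa.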

[8] = test system: Rattus norvegicus; assay: Antiparkinsonian activity in 6-hydroxydopamine lesioned Wistar rat assessed as number of rotation per 10 mins at 15.64 mg/kg, po; type: functional; in short: as §5
[9] = test system: Rattus norvegicus; assay: Antiparkinsonian activity in 6-hydroxydopamine lesioned Wistar rat assessed as area under curve measured as number of rotation per 10 mins at 15.64 mg/kg, po; type: functional; in short: as §1
[10] = test system: Rattus norvegicus; assay: Antiparkinsonian activity in 6-hydroxydopamine lesioned Wistar rat assessed as area under curve measured as number of rotation per 10 mins at 15.64 mg/kg, ip; type: functional; conditions: route intraperitoneal; in short: as §1
[11] = test system: Rattus norvegicus; assay: Antiparkinsonian activity in 6-hydroxydopamine lesioned Wistar rat assessed as duration of rotation per 10 mins at 15.64 mg/kg, ip; type: functional; conditions: route intraperitoneal; in short: as §2
[12] = test system: Rattus norvegicus; assay: Antiparkinsonian activity in 6-hydroxydopamine lesioned Wistar rat assessed as duration of rotation per 10 mins at 14.74 mg/kg, ip; type: functional; conditions: route intraperitoneal; in short: as §2
[13] = test system: Rattus norvegicus; assay: Antiparkinsonian activity in 6-hydroxydopamine lesioned Wistar rat assessed as duration of rotation per 10 mins at 14.74 mg/kg, po; type: functional; in short: as §2
[14] = test system: Rattus norvegicus; assay: Antiparkinsonian activity in 6-hydroxydopamine lesioned Wistar rat assessed as number of rotation per 10 mins at 14.74 mg/kg, ip; type: functional; conditions: route intraperitoneal; in short: as §5
[15] = test system: Rattus norvegicus; assay: Antiparkinsonian activity in 6-hydroxydopamine lesioned Wistar rat assessed as number of rotation per 10 mins at 14.74 mg/kg, po; type: functional; in short: as §5
[16] = test system: Rattus norvegicus; assay: Antiparkinsonian activity in 6-hydroxydopamine lesioned Wistar rat assessed as area under curve measured as number of rotation per 10 mins at 14.74 mg/kg, po; type: functional; in short: as §1
[17] = test system: Rattus norvegicus; assay: Antiparkinsonian activity in 6-hydroxydopamine lesioned Wistar rat assessed as area under curve measured as number of rotation per 10 mins at 14.74 mg/kg, ip; type: functional; conditions: route intraperitoneal; in short: as §1
[18] = test system: Rattus norvegicus; assay: Cmax in Wistar rat at 14.8 mg/kg, po assessed as L-dopa level; type: ADME, organism-based; set-up: dose 14.8 mg/kg, route oral; conditions: in vivo; in short: as §3
[19] = test system: Rattus norvegicus; assay: Apparent half life in Wistar rat at 14.8 mg/kg, po assessed as L-dopa level; type: ADME, organism-based; set-up: dose 14.8 mg/kg, route oral; conditions: in vivo; in short: as §3
[20] = test system: Rattus norvegicus; assay: AUC (0 to 4 hrs) in Wistar rat at 14.8 mg/kg, po assessed as L-dopa level; type: ADME, organism-based, Plasma; set-up: time < 4 hr, dose 14.8 mg/kg, route oral; conditions: in vivo; in short: as §4
[21] = test system: Rattus norvegicus; assay: Antiparkinsonian activity in 6-hydroxydopamine lesioned Wistar rat assessed as number of rotation per 10 mins at 21.35 mg/kg, ip; type: functional; conditions: route intraperitoneal
[22] = test system: Rattus norvegicus; assay: Antiparkinsonian activity in 6-hydroxydopamine lesioned Wistar rat assessed as number of rotation per 10 mins at 21.35 mg/kg, po; type: functional
[23] = test system: Rattus norvegicus; assay: Antiparkinsonian activity in 6-hydroxydopamine lesioned Wistar rat assessed as area under curve measured as number of rotation per 10 mins at 21.35 mg/kg, po; type: functional; in short: as §1
[24] = test system: Rattus norvegicus; assay: Antiparkinsonian activity in 6-hydroxydopamine lesioned Wistar rat assessed as area under curve measured as number of rotation per 10 mins at 21.35 mg/kg, ip; type: functional; conditions: route intraperitoneal; in short: as §1
[25] = test system: Rattus norvegicus; assay: Antiparkinsonian activity in 6-hydroxydopamine lesioned Wistar rat assessed as duration of rotation per 10 mins at 21.35 mg/kg, po; type: functional; in short: as §2
[26] = test system: Rattus norvegicus; assay: Antiparkinsonian activity in 6-hydroxydopamine lesioned Wistar rat assessed as duration of rotation per 10 mins at 21.35 mg/kg, ip; type: functional; conditions: route intraperitoneal; in short: as §2
[27] = test system: Rattus norvegicus; assay: Antiparkinsonian activity in 6-hydroxydopamine lesioned Wistar rat assessed as number of rotation per 10 mins at 20.97 mg/kg, po; type: functional; in short: as §5
[28] = test system: Rattus norvegicus; assay: Antiparkinsonian activity in 6-hydroxydopamine lesioned Wistar rat assessed as area under curve measured as number of rotation per 10 mins at 20.97 mg/kg, po; type: functional; in short: as §1
[29] = test system: Rattus norvegicus; assay: Antiparkinsonian activity in 6-hydroxydopamine lesioned Wistar rat assessed as duration of rotation per 10 mins at 20.97 mg/kg, po; type: functional; in short: as §2
[30] = test system: Rattus norvegicus; assay: Antiparkinsonian activity in 6-hydroxydopamine lesioned Wistar rat assessed as number of rotation per 10 mins at 16.53 mg/kg, ip; type: functional; conditions: route intraperitoneal; in short: as §5
[31] = test system: Rattus norvegicus; assay: Antiparkinsonian activity in 6-hydroxydopamine lesioned Wistar rat assessed as number of rotation per 10 mins at 16.53 mg/kg, po; type: functional; in short: as §5
[32] = test system: Rattus norvegicus; assay: Antiparkinsonian activity in 6-hydroxydopamine lesioned Wistar rat assessed as area under curve measured as number of rotation per 10 mins at 16.53 mg/kg, po; type: functional; in short: as §1
[33] = test system: Rattus norvegicus; assay: Antiparkinsonian activity in 6-hydroxydopamine lesioned Wistar rat assessed as area under curve measured as number of rotation per 10 mins at 16.53 mg/kg, ip; type: functional; conditions: route intraperitoneal; in short: as §1
[34] = test system: Rattus norvegicus; assay: Antiparkinsonian activity in 6-hydroxydopamine lesioned Wistar rat assessed as duration of rotation per 10 mins at 16.53 mg/kg, po; type: functional; in short: as §2
[35] = test system: Rattus norvegicus; assay: Antiparkinsonian activity in 6-hydroxydopamine lesioned Wistar rat assessed as duration of rotation per 10 mins at 16.53 mg/kg, ip; type: functional; conditions: route intraperitoneal; in short: as §2
[36] = test system: Rattus norvegicus; assay: Antiparkinsonian activity in 6-hydroxydopamine lesioned Wistar rat assessed as duration of rotation per 10 mins at 12.5 mg/kg, ip; type: functional; conditions: route intraperitoneal; in short: as §2
[37] = test system: Rattus norvegicus; assay: Antiparkinsonian activity in 6-hydroxydopamine lesioned Wistar rat assessed as duration of rotation per 10 mins at 12.5 mg/kg, po; type: functional; in short: as §2
[38] = test system: Rattus norvegicus; assay: Antiparkinsonian activity in 6-hydroxydopamine lesioned Wistar rat assessed as number of rotation per 10 mins at 12.5 mg/kg, ip; type: functional; conditions: route intraperitoneal; in short: as §5
[39] = test system: Rattus norvegicus; assay: Antiparkinsonian activity in 6-hydroxydopamine lesioned Wistar rat assessed as number of rotation per 10 mins at 12.5 mg/kg, po; type: functional; in short: as §5
[40] = test system: Rattus norvegicus; assay: Antiparkinsonian activity in 6-hydroxydopamine lesioned Wistar rat assessed as area under curve measured as number of rotation per 10 mins at 12.5 mg/kg, po; type: functional; in short: as §1
[41] = test system: Rattus norvegicus; assay: Antiparkinsonian activity in 6-hydroxydopamine lesioned Wistar rat assessed as area under curve measured as number of rotation per 10 mins at 12.5 mg/kg, ip; type: functional; conditions: route intraperitoneal; in short: as §1

Cmax [4]: 690 ng/mL | AUC [5]: 95 µg·min/mL
Compound: CCOC(=O)Oc1ccc(C[C@H](N)C(N)=O)cc1OC(=O)OCC.Cl
Activity [1]: 90 | Activity [2]: 579 | Time [3]: 153 min

Compound: CNC(=O)[C@@H](N)Cc1ccc(O)c(O)c1.Cl
Time [6]: 10 min | Activity [7]: 2 | Activity [8]: 5 | Activity [9]: 29 | Activity [10]: 16 | Time [11]: 0 min

Cmax [18]: 2203 ng/mL | t1/2 [19]: 52 min | AUC [20]: 256 µg·min/mL
Compound: Cl.NC(=O)[C@@H](N)Cc1ccc(O)c(O)c1
Time [12]: 155 min | Time [13]: 103 min | Activity [14]: 144 | Activity [15]: 105 | Activity [16]: 612 | Activity [17]: 1186

Compound: Cl.N[C@@H](Cc1ccc(O)c(O)c1)C(=O)NCCc1ccccc1
Activity [21]: 124 | Activity [22]: 17 | Activity [23]: 94 | Activity [24]: 825 | Time [25]: 30 min | Time [26]: 124 min

Compound: CNC(=O)[C@@H](N)Cc1ccc(OC(C)=O)c(OC(C)=O)c1.Cl
Activity [27]: 1 | Activity [28]: 26 | Time [29]: 0 min

Compound: CCNC(=O)[C@@H](N)Cc1ccc(O)c(O)c1.Cl
Activity [30]: 40 | Activity [31]: 39 | Activity [32]: 324 | Activity [33]: 117 | Time [34]: 39 min | Time [35]: 18 min

Compound: N[C@@H](Cc1ccc(O)c(O)c1)C(=O)O [LEVODOPA]
Time [36]: 160 min | Time [37]: 119 min | Activity [38]: 104 | Activity [39]: 71 | Activity [40]: 522 | Activity [41]: 1021
